Here are results for 7 compounds from ChEMBL document CHEMBL4219134, “Xanthone derivatives as phosphoglycerate mutase 1 inhibitors: Design, synthesis, and biological evaluation” (Bioorg Med Chem, 2018).

The target in assay [1] is T1, Phosphoglycerate mutase 1 (Homo sapiens, UniProt P18669). Nature of the assay: Inhibition of recombinant PGAM1 (unknown origin) using 3-PG as substrate preincubated for 2 mins followed by substrate addition. In short, it runs like this:
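Recombinant PGAM1 plus compound (DMSO) in 50 mM Tris pH 8.0, preincubated 2 min at room temperature. Started with 3PG (200 mM stock); NADH oxidation read as OD340 decrease. IC50 from triplicates, mean ± sd.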

Assay [2] has as its system PANC-1. The assay is described as follows: Antiproliferative activity against PGAM1 knockdown human PANC1 cells after 72 hrs by MTT assay. As to conditions: PANC-1, 72 h. The format is functional, cell-based. The gist of the method: (§1)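 MTT assay: 2 × 10^3 cells per well, cultured 24 h at 37 °C. Compound then added for 72 h at 37 °C, followed by 0.5 mg mL-1 MTT for 4 h. Formazan dissolved in DMSO and absorbance read at 570 nm. IC50 from triplicate experiments, mean ± sd.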

Another assay has as its system MCF7. The assay is described as follows: Antiproliferative activity against human MCF7 cells after 72 hrs by MTT assay. As to conditions: MCF7, 72 h. The class given is functional, cell-based. In short, it runs like this:
as §1
A general note: Formazan colour is commonly taken as a measure of viable cells.

For assay [3], the species on record is Homo sapiens. The assay is described as follows: Inhibition of enolase (unknown origin) at 5 uM using 2-PG relative to control. In short, it runs like this: (§2)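 PGAM1 omitted to test the downstream coupling enzymes. Compound (0.5 mM stock) preincubated 2 min at room temperature in 50 mM Tris pH 8.0. OD340 decrease read; inhibition ratio at 5 µM.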
The test system of assay [4] is PANC-1. The assay is described as follows: Antiproliferative activity against PGAM1 overexpessed human PANC1 cells after 72 hrs by MTT assay. The format is functional, cell-based. The note with it: PANC-1, 72 h. The gist of the method:
as §1

For assay [5], the system named is NCI-H1299. The assay is described as follows: Antiproliferative activity against human H1299 cells after 72 hrs by MTT assay. The format is functional, cell-based. The note with it: NCI-H1299, 72 h. In short, it runs like this:
as §1

In assay [6] the test system is PANC-1. Nature of the assay: Antiproliferative activity against human PANC1 cells after 72 hrs by MTT assay. The format is functional, cell-based. The note with it: PANC-1, 72 h. In short, it runs like this:
as §1

The species named for assay [7] is Homo sapiens. The assay is described as follows: Inhibition of pyruvate kinase (unknown origin) at 5 uM using 2-PG relative to control. The gist of the method:
as §2

Assay [8] deals with L-lactate dehydrogenase (Homo sapiens) (UniProt V9HWB9). The assay is described as follows: Inhibition of LDH (unknown origin) at 5 uM using 2-PG relative to control. In short, it runs like this: as §2
For assay [9], the target named is T1, Phosphoglycerate mutase 1. The assay is described as follows: Inhibition of PGAM1 in human MDA-MB-231 cells using 3-PGA as substrate after 2 hrs in by UV-vis spectrophotometric method. The class given is cell-based.
For assay [10], the system named is NCI-H1299. The assay is described as follows: Antiproliferative activity in human H1299 cells. The class given is functional, cell-based.
Assay [11] relates to NCI-H1299. The assay is described as follows: Potency index, ratio of PGMI-004A IC50 to test compound IC50 for antiproliferative activity against human H1299 cells. The class given is functional.
Assay [12] deals with NCI-H1299. Nature of the assay: Antiproliferative activity against human H1299 cells at 40 uM after 72 hrs by MTT assay relative to control. The class given is functional. The note with it: NCI-H1299, 72 h. The gist of the method:
(§3)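 MTT format: 2 × 10^3 cells per well, seeded 24 h, then compound for 72 h at 37 °C. 0.5 mg mL-1 MTT for 4 h, DMSO solubilization, A570. Inhibition ratio recorded at the top tested concentration: 40 µM for H1299, 200 µM for PANC-1.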

For assay [13], the system named is PANC-1. Nature of the assay: Antiproliferative activity against human PANC1 cells at 200 uM after 72 hrs by MTT assay relative to control. The class given is functional. As to conditions: PANC-1, 72 h. In short, it runs like this:
as §3

The species named for assay [14] is Homo sapiens. The assay is described as follows: Inhibition of pyruvate kinase (unknown origin) at 0.625 uM using 2-PG relative to control. In short, it runs like this: (§4)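 Counter-screen of the coupled downstream enzymes without PGAM1. Compound was preincubated 2 min at room temperature in 50 mM Tris pH 8.0. The reaction was started with 2PG (200 mM stock), and the NADH oxidation decrease was read at 340 nm.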

Assay [15] addresses L-lactate dehydrogenase (Homo sapiens) (UniProt V9HWB9). The assay is described as follows: Inhibition of LDH (unknown origin) at 0.625 uM using 2-PG relative to control. In short, it runs like this: as §4
In assay [16] the test system is NCI-H1299. The assay is described as follows: Antiproliferative activity in human NCI-H1299 cells after 72 hrs. The format is functional, cell-based. As to conditions: NCI-H1299, 72 h. The gist of the method:
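MTT assay: 2 × 10^3 cells per well were seeded and cultured 24 h at 37 °C. Inhibitor was added and cells were incubated 72 h at 37 °C. MTT was then added at 0.5 mg/mL for 4 h at 37 °C, followed by DMSO solubilisation and absorbance reading at 570 nm. IC50 is reported as mean ± sd of triplicates.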

In assay [17] the target is T1, Phosphoglycerate mutase 1. Nature of the assay: Inhibition of recombinant human His-tagged PGAM1 expressed in Escherichia coli BL21 competent cells by multiple enzymes coupled assay measuring NADH oxidation at 340 nm.
The species named for assay [18] is Homo sapiens. The assay is described as follows: Inhibition of enolase (unknown origin) at 0.625 uM using 2-PG relative to control. In short, it runs like this: as §4

T1 sequence (P18669 whole entry): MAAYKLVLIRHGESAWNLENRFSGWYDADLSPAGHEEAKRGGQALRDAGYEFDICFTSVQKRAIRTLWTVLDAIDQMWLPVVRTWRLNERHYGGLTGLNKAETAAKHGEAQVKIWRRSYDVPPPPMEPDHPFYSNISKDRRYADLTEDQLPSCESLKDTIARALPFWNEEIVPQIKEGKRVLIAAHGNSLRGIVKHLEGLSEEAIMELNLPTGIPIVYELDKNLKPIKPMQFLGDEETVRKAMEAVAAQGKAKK

One may read the IC50 as the midpoint of a concentration-inhibition curve. By inhibition is commonly meant the share of the control response that was lost under treatment. Read a high inhibition as a response far below the control. `O=c1c2c(O)cccc2oc2cc(NS(=O)(=O)c3cc(C(F)(F)F)ccc3C(F)(F)F)c(O)c(O)c12`: the 50% inhibitory concentration (IC50) in assay [1] was determined as 6.3 µM; in the assay on PANC-1 [2], 42.8 µM; with MCF7, 15.8 µM; in the assay on PANC-1 [4] it was 25 µM; with NCI-H1299 [5] it was 16.8 µM; in the assay with PANC-1 [6] it was 10.5 µM. Moreover, the inhibition (in the assay listed under Homo sapiens [3]; in the assay filed under Homo sapiens [7]; in assay [8]) was 2% throughout.

As to `C#CCCCC(=O)OC(C)(C)[C@H]1CC[C@]2(CO2)[C@@H](OC(=O)N[C@@H](Cc2c[nH]c3ccccc23)C(=O)OCc2ccccc2)C1`, inhibition in assay [9] was half-maximal at 33 µM (IC50).

As to `O=C1c2ccccc2C(=O)c2c1cc(S(=O)(=O)Nc1ccc(C(F)(F)F)cc1)c(O)c2O`, the IC50 with MCF7 was over 40 µM; in the assay on NCI-H1299 [10], 25.6 to 26 µM; in the assay on PANC-1 [6], 32 µM. Further, the inhibition (in the assay listed under Homo sapiens [3]; in the assay listed under Homo sapiens [7]; in assay [8]) was 38% throughout.

In the case of `O=c1c2c(O)cccc2oc2cc(NS(=O)(=O)c3ccc(N4CCCC4)cc3)c(O)c(O)c12`, the IC50 in assay [1] is 2.7 µM; with MCF7, over 200 µM; with NCI-H1299 [5], 5 µM; in the assay with PANC-1 [6], 137 µM. Further, the inhibition (in the assay filed under Homo sapiens [3]; in the assay filed under Homo sapiens [7]; in [8]) was 4% each time. The “Ratio IC50” value with NCI-H1299 [11] is 5.

For the compound `O=c1c2c(O)cccc2oc2cc(NS(=O)(=O)c3ccc(Br)cc3)c(O)c(O)c12`, the IC50 in assay [1] was 2.9 µM; in the assay on MCF7 it was 6.8 µM; with NCI-H1299 [5], over 40 µM; in the assay with PANC-1 [6], over 200 µM. The inhibition (in the assay filed under Homo sapiens [3]; in the assay listed under Homo sapiens [7]; in [8]) was 6% in each case. The inhibition at 40 µM with NCI-H1299 [12] is under 50%.

`O=c1c2c(O)cccc2oc2cc(NS(=O)(=O)c3ccccc3)c(O)c(O)c12` returned an inhibition at 200 µM in the assay with PANC-1 [13] of under 50%. Moreover, the concentration for half-maximal inhibition (IC50) in assay [1] was 2.8 µM; with MCF7, 113 µM; in the assay on NCI-H1299 [5], 59 µM; in the assay on PANC-1 [6], over 200 µM. The inhibition (in the assay listed under Homo sapiens [3]; in the assay filed under Homo sapiens [7]; in assay [8]) was 6% in each case.

With `O=C(O[C@@H]1Cc2c(O)cc(O)cc2O[C@@H]1c1cc(O)c(O)c(O)c1)c1cc(O)c(O)c(O)c1` [EPIGALOCATECHIN GALLATE], the inhibition (in the assay filed under Homo sapiens [14]; in assay [15]; in the assay listed under Homo sapiens [18]) was 63% throughout. Moreover, the IC50 was over 80 µM in the assay on NCI-H1299 [16] and 0.49 µM in assay [17].
